# Xi reactivation: activators of X-chromosome reactivation in mouse fibroblasts; XiGFP mouse fibroblasts, % GFP-positive cells imaging, 3 d; cells co-treated with 5-aza-dC sensitizer; scaled so ellipticine positive control = 100%; activation, % at 7.58 µM; 360,000 compounds, 0.055% hits; AID 743238;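 active = mean normalized replicate activation at least 10% and every replicate at or above 10%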;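 note: 0% = median of on-plate neutral control wells and 100% = ellipticine 6 µM median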
#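 Material: XiGFP fibroblasts, SV40-immortalized; Buffer or medium: DMEM containing 5-aza-dC; Compound dosing: single point; Times: 3 days compound exposure.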
# SR-BI DiI inh: inhibitors of mouse SR-BI mediated HDL lipid uptake; inhibition, % at 12.5 µM; Q61009; ldlA[mSR-BI] CHO cells, DiI-HDL uptake fluorescence, 3 h; 320,000 compounds, 0.96% hits;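 active = mean replicate inhibition of at least 70% and a set share of replicates each scoring 70 or more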;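 note: 0% = median of neutral control wells and 100% = median of positive control wells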
# Target sequence (Q61009 whole entry, looked up): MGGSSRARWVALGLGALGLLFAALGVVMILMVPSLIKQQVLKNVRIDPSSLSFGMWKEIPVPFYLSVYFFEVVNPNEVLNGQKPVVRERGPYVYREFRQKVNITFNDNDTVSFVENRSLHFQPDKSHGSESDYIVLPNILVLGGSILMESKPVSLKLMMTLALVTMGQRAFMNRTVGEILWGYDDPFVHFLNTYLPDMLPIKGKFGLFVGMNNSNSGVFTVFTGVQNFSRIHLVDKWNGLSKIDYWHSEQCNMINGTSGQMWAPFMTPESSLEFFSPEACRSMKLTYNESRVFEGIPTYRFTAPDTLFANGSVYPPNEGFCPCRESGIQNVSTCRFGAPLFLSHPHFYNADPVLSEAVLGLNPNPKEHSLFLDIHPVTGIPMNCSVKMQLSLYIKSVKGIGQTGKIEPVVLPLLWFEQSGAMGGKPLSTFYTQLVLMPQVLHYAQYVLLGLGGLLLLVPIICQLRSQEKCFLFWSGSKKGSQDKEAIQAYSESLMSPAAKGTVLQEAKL
# SR-BI DiI-HDL act: SR-BI HDL lipid transfer activation; CHO ldlA[mSR-BI] cells, DiI-HDL uptake fluorescence, 3 h; 100 = double the neutral-control signal; activation, % at 12.5 µM; 320,000 compounds, 0.096% hits; AID 504775;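 active = mean replicate activation of at least 60% and every replicate at or above 60%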;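 note: 0% = median plate neutral-control signal and 100% = twice that signal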
#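 Material – SR-BI-overexpressing, LDLR-lacking CHO cells · Medium – BSA-supplemented, HEPES-buffered Ham's F12, pH 7.4 · Doses – single concentration · Times – compound with DiI-HDL co-incubation, 3 h at 37 °C · Measured by – bottom-read fluorescence, 550/595 nm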
# PvdQ acylase: blocks Pseudomonas aeruginosa PvdQ acylase activity. purified PvdQ acylase, fluorescence plate reader. inhibition, % at 10 µM. 340,000 compounds, 0.063% hits; in the data active = inhibition above about 30%, passing the limit was not always enough;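 note: 0% = vehicle neutral wells and 100% = reference inhibitor wells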
# dFosB act: activators of mouse delta FosB homodimer; P13346; purified delta FosB, TAMRA-CDK5 oligo fluorescence polarization; percent of positive-control signal above neutral wells; activation, % at 25 µM; 340,000 compounds, 0.99% hits; AID 493131;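 active = mean activation above about 17%, with every replicate also reaching it, limit read from the data, passing the limit was not always enough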
# rRNA inh HTS: inhibits bacterial ribosomal RNA function over humanized ribosomes; 350,000 compounds, 1.6% hits; GFP signal change (wild-type ribosome), % (concentration not given with the values); AID 720706; E. coli WT GFP vs humanized-ribosome RFP mutants, fluorescence, 24 h; hits give low values; DMSO median 0, no signal -100;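 active = significant combined selectivity score with lowered wild-type GFP, culture density cut under 30%, mutant RFP and density less affected; inactive = any of these conditions unmet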
# Numbers without * were called inactive; · = no result shown. Compounds with a hit are over-represented: about 2.6% of the library has one in this group of screens.
SMILES,Xi reactivation,SR-BI DiI inh,SR-BI DiI-HDL act,PvdQ acylase,dFosB act,rRNA inh HTS
COc1cc2[nH]c(=S)nc(NCc3cccc(Cl)c3)c2cc1OC,-0.1,31.3,-31.3,-18.2,-7.0,-42.2
COc1cc(NC(=O)c2cccnc2)c(OC)cc1NC(=O)c1ccc(Br)cc1,·,31.8,-31.8,-11.3,-17.4,·
CC(C)C(=O)N1CCN(c2ccccc2NC(=O)COc2ccccc2)CC1,0.6,26.3,-26.3,4.3,-7.5,-27.4*
COc1ccc(/C=C/C(=O)Nc2ccc3c(c2)CCC3)cc1OC,-0.1,·,·,-1.1,0.9,·
COc1ccc(C(C)NC(=S)NCc2ccc(F)cc2)cc1 (configuration not stated),0.2,4.7,-4.7,1.0,-0.5,-15.6
COc1ccc2oc(=O)c(-c3csc(Nc4ccc(O)cc4)n3)cc2c1,1.4,84.0*,-84.0,8.3,-3.6,·
Cc1nc2ccccn2c1C(=O)N/N=C/c1ccc(F)cc1,0.2,7.4,-7.4,12.0,-1.7,-4.5
CCOc1cccc(-c2nn(-c3ccccc3)cc2/C=C(/C#N)C(=O)NCCCn2ccnc2)c1,0.0,-6.5,6.5,-6.5,-19.7,·
O=S(=O)(Nc1nc2ccccc2nc1NCC1CCCO1)c1cc(Cl)ccc1Cl (configuration not stated),0.0,·,·,-8.0,-12.9,-27.4*
COc1ccc(NS(=O)(=O)c2cc(NC(=O)c3ccc(=O)[nH]c3)ccc2N2CCOCC2)cc1,0.0,-21.8,21.8,7.4,0.5,-11.3
Cc1cc(Nc2ccc(Cl)cc2)nc(NCc2ccccc2)n1,-0.1,-20.9,20.9,3.5,38.0*,·
COC(=O)c1cc(NC(=O)CN(c2ccccc2OC)S(=O)(=O)c2ccccc2)ccc1Cl,·,45.5,-45.5,-15.8,-4.6,-21.3*
C/C(=N\Nc1ncnc2sc(C)c(C)c12)c1ccccn1,84.8*,46.8,-46.8,3.8,-25.1,-8.8
COc1ccccc1C(=O)N(CCN(C)C)c1nc2cc(C)cc(C)c2s1,0.1,6.2,-6.2,2.3,-0.8,-13.6
O=C(Nc1ccc(N2CCOCC2)cc1)c1cc2c(s1)CCCCC2,0.5,87.8*,-87.8,3.9,-6.7,-21.6*
CCOC(=O)C1CCN(c2ncnc3c2nnn3Cc2ccccc2Cl)CC1,0.4,-3.9,3.9,18.9,-4.6,-20.5*
CN1CCN(C2=Nc3cc(Cl)ccc3Nc3ccccc32)CC1,0.0,27.8,-27.8,-12.3,-0.7,·
CC(=O)C1=C(c2ccccc2)OC(N)=C(C#N)C1c1ccccc1C (configuration not stated),0.7,-10.0,10.0,4.1,2.9,-33.4*
O=C(Nc1nc(-c2ccc(F)cc2)cs1)c1cnccn1,0.0,13.9,-13.9,-0.6,11.2,1.7
Cc1cc(-c2cc(-c3ccccc3)on2)nc(NC2CCCC2)n1,0.2,80.5*,-80.5,-14.2,-3.9,1.7
COCCN(C(=O)COC(=O)c1cccc2ccccc12)c1c(N)n(Cc2ccccc2)c(=O)[nH]c1=O,0.1,-1.6,1.6,9.3,-8.4,3.8
CCn1c(C(=O)NCc2cccnc2)cc2sc(Cl)cc21,·,-418.3,418.3*,-12.7,0.0,·
Cc1onc(-c2c(Cl)cccc2Cl)c1C(=O)NN1CCCCCC1,0.0,-21.6,21.6,-2.7,-2.0,-13.2*
Cc1ccc(NC(=O)c2ccc(Cl)c(S(=O)(=O)Nc3c(C)n(C)n(-c4ccccc4)c3=O)c2)cc1Cl,0.0,73.4*,-73.4,-12.8,-12.5,0.0
C[C@@H]1CN([C@@H](C)CO)C(=O)Cc2cc(NC(=O)CCCN(C)C)ccc2O[C@H]1CN(C)Cc1ccc(C(=O)Nc2ccccc2N)cc1,-1.2,·,·,·,·,4.4
SMILES,Xi reactivation,SR-BI DiI inh,SR-BI DiI-HDL act,PvdQ acylase,dFosB act,rRNA inh HTS
Clc1cccc(-c2cc3nc4c(c(N5CCOCC5)n3n2)CCCC4)c1,·,77.2*,-77.2,4.5,-4.4,·
N#C/C(=N\Nc1ccccc1F)c1nc(-c2ccccc2)cs1,0.3,71.3*,-71.3,-0.3,-5.5,20.7
COc1cccc(OCC(=O)NNC(=O)c2ccc(-c3ccccc3)cc2)c1,·,24.9,-24.9,-7.1,11.1,·
O=c1c2c(n3cnnc3n1C1CCCCC1)-c1ccccc1CC21CCCCC1,·,5.8,-5.8,1.6,-5.1,·
CCOc1ccc(N=C2C(=O)N(CN3CCOCC3)c3ccccc32)cc1,·,4.7,-4.7,-2.0,3.5,·
CCN1/C(=C/C(C)=C/c2sc3ccccc3[n+]2CC)Sc2ccccc21,3.6,·,·,-7.2,507.4*,-36.4
COc1ccc(C(=O)Nc2ccc(NC(=O)c3ccco3)c(Cl)c2)cc1OC,·,74.6*,-74.6,-4.3,1.3,·
Cc1c(CCC(=O)O)c(=O)oc2c(C)c3occ(-c4ccc(Br)cc4)c3cc12,0.0,-9.6,9.6,-2.6,-43.0,-15.7*
Cc1ccc(-c2cc(-c3ccco3)c3c(N)c(C(=O)NN)oc3n2)cc1,0.0,78.2*,-78.2,12.9,-19.4,7.5
COc1cc(S(=O)(=O)Nc2ccccc2C)ccc1Cl,·,5.2,-5.2,-27.6,-4.3,·
OCCC1CN(Cc2cccc3nonc23)CCN1C1CCCCC1 (configuration not stated),0.4,-23.8,23.7,4.9,3.3,5.3
O=C(NOCc1ccccc1)c1coc(-c2ccccc2)n1,0.0,6.0,-6.0,6.0,-9.1,-26.4*
CC(=O)NC1=NC(=O)/C(=C/c2cc(C)n(-c3ccc(NC(C)=O)cc3)c2C)S1,0.0,27.6,-27.6,-1.9,-10.2,-29.1*
Cc1ccc(C)c(S(=O)(=O)NC2CCSC2=O)c1 (configuration not stated),0.1,-1.3,1.3,79.0*,-2.4,11.8
O=c1[nH]c(N/N=C\c2ccc3c(c2)OCO3)nc2ccccc12,0.3,-3.7,3.7,-3.8,34.4*,5.3
CSc1nc2ccc(NC(=O)c3ccc(F)c(F)c3)cc2s1,0.0,46.3,-46.3,-10.2,-8.0,0.8
COc1ccc(C(=O)NC2CCN(CC(=O)Nc3cccc(C)c3)CC2)cc1OC,·,80.1*,-80.1,-2.0,-0.4,·
CO[C@@H]1CN(C)C(=O)c2cc(NC(=O)c3ccccc3)ccc2OC[C@@H](C)N(C)C[C@H]1C,0.0,·,·,·,·,0.5
CC(=O)C1=CCC(c2ccc(C(C)C)cc2)N(S(=O)(=O)c2ccc(C)cc2)C1 (configuration not stated),0.2,·,·,·,·,6.9
Fc1cccc(-c2cc3nc4c(c(NCc5ccco5)n3n2)CCCC4)c1,·,43.7,-43.7,-6.7,-7.8,-32.0*
N#CNC(=Nc1cccc(Cl)c1)Oc1ccccc1,0.1,-12.8,12.8,9.5,-3.4,8.4
Cc1ccc(S(=O)(=O)Nc2c(C)cc([N+](=O)[O-])cc2C)cc1,0.0,-20.2,20.2,-1.6,-4.2,-22.2*
Cc1cc(Br)cn2c(Cc3cccc(F)c3)c(-c3ccc(Cl)cc3)nc12,-0.1,·,·,·,·,-31.5*
COc1ccc2c3c([nH]c2c1)[C@H](CO)N(C(=O)CN1CCOCC1)CC31CN(C)C1,0.3,·,·,·,·,7.1
